In brackets after ≈: the same amount, converted by molar mass.
How the values were obtained:
[1] = system: Klebsiella aerogenes; experiment: Minimum inhibitory concentration against Klebsiella aerogenes X5L (inoculum, 10e4 cfu per spot); type: functional
Method in brief: (§1)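 MIC in µg/mL, determined in Jewell and Permain growth medium with spot inoculation at 10^4 cfu per spot. P99 is described as a constitutive type I lactamase producer.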

[2] = system: Klebsiella pneumoniae; experiment: Minimum inhibitory concentration against Klebsiella pneumoniae A24 (inoculum, 10e5 cfu per spot); type: functional
Method in brief: (§2)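 MIC in µg/mL, determined in Jewell and Permain growth medium with spot inoculation at 10^5 cfu per spot.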

[3] = system: Escherichia coli; experiment: Minimum inhibitory concentration against Escherichia coli TEM X3 (inoculum, 10e4 cfu per spot)(TEM I type lactamase producer)
[4] = system: Staphylococcus aureus; experiment: Minimum inhibitory concentration against Staphylococcus aureus A4 (inoculum, 10e5 cfu per spot); type: functional; method in brief: as §2
[5] = system: Staphylococcus aureus; experiment: Minimum inhibitory concentration against Staphylococcus aureus A6 (inoculum, 10e5 cfu per spot); type: functional; method in brief: as §2
[6] = system: Escherichia coli; experiment: Minimum inhibitory concentration against Escherichia coli DCO (inoculum, 10e4 cfu per spot); type: functional; method in brief: as §1
[7] = system: Enterobacter cloacae; experiment: Minimum inhibitory concentration against Enterobacter cloacae A13 (inoculum, 10e5 cfu per spot); type: functional; method in brief: as §2
[8] = system: Pseudomonas aeruginosa; experiment: Minimum inhibitory concentration against Pseudomonas aeruginosa A21 (inoculum, 10e5 cfu per spot); type: functional; method in brief: as §2
[9] = system: Klebsiella aerogenes; experiment: Minimum inhibitory concentration against Klebsiella aerogenes X6 (inoculum, 10e4 cfu per spot); type: functional; method in brief: as §1
[10] = system: Streptococcus pyogenes; experiment: Minimum inhibitory concentration against Streptococcus pyogenes (inoculum, 10e5 cfu per spot) A1; type: functional; method in brief: as §2
[11] = system: Enterobacter cloacae; experiment: Minimum inhibitory concentration against Enterobacter cloacae P99 (inoculum, 10e4 cfu per spot); type: functional; method in brief: as §1
[12] = system: Enterobacter cloacae; experiment: Minimum inhibitory concentration against Enterobacter cloacae P99 (inoculum, 10e4 cfu per spot)(type I lactamase producer); type: functional; method in brief: as §1
[13] = system: Escherichia coli; experiment: Minimum inhibitory concentration against Escherichia coli A8 (inoculum, 10e5 cfu per spot); type: functional; method in brief: as §2
[14] = system: Proteus mirabilis; experiment: Minimum inhibitory concentration against Proteus mirabilis A18 (inoculum, 10e5 cfu per spot); type: functional; method in brief: as §2
[15] = system: Escherichia coli; experiment: Minimum inhibitory concentration against Escherichia coli X4 (inoculum, 10e4 cfu per spot)
[16] = system: Serratia marcescens; experiment: Minimum inhibitory concentration against Serratia marcescens A16 (inoculum, 10e5 cfu per spot); type: functional; method in brief: as §2
[17] = system: Escherichia coli; experiment: Minimum inhibitory concentration against Escherichia coli DC2 (inoculum, 10e4 cfu per spot); type: functional; method in brief: as §1

MIC [1] [µg/mL] | MIC [2] [µg/mL] | MIC [3] [µg/mL] | MIC [4] [µg/mL] | MIC [5] [µg/mL] | MIC [6] [µg/mL] | MIC [7] [µg/mL] | MIC [8] [µg/mL] | MIC [9] [µg/mL] | MIC [10] [µg/mL] | MIC [11] [µg/mL] | MIC [12] [µg/mL] | MIC [13] [µg/mL] | MIC [14] [µg/mL] | MIC [15] [µg/mL] | MIC [16] [µg/mL] | MIC [17] [µg/mL] | Structure (SMILES)
> 256 | > 256 | > 256 | > 256 | > 256 | > 256 | > 256 | > 256 | > 256 | > 256 | > 256 | > 256 | > 256 | > 256 | > 256 | > 256 | > 256 | CO[C@@]1(Nc2nc3ccccc3[nH]2)C(=O)N2C(C(=O)OC(c3ccccc3)c3ccccc3)=C(COC(C)=O)CSC21 (stereo not given in full)
16 (≈ 32.5 µM) | 16 (≈ 32.5 µM) | 8 (≈ 16.3 µM) | > 256 | > 256 | 8 (≈ 16.3 µM) | > 256 | > 256 | 16 (≈ 32.5 µM) | > 256 | 4 (≈ 8.14 µM) | 8 (≈ 16.3 µM) | 32 (≈ 65.1 µM) | > 256 | 8 (≈ 16.3 µM) | > 256 | 2 (≈ 4.07 µM) | CC1=C(C(=O)OC(c2ccccc2)c2ccccc2)N2C(=O)[C@@H](NC3=NC(C(N)=O)CN3)C2SC1 (stereo not given in full)
> 200 | 40 (≈ 81.7 µM) | > 200 | 200 (≈ 409 µM) | 1 (≈ 2.04 µM) | 128 (≈ 261 µM) | 40 (≈ 81.7 µM) | > 200 | > 200 | 1 (≈ 2.04 µM) | 64 (≈ 131 µM) | > 200 | 40 (≈ 81.7 µM) | 40 (≈ 81.7 µM) | > 200 | > 200 | 8 (≈ 16.3 µM) | CC(=O)OCC1=C(C(=O)OC(C)(C)C)N2C(=O)[C@@H](Nc3nc4cc([N+](=O)[O-])ccc4[nH]3)C2SC1 (stereo not given in full)
256 (≈ 558 µM) | – | 64 (≈ 140 µM) | > 256 | 32 (≈ 69.8 µM) | 64 (≈ 140 µM) | > 256 | > 256 | 256 (≈ 558 µM) | 32 (≈ 69.8 µM) | 64 (≈ 140 µM) | > 256 | 128 (≈ 279 µM) | 32 (≈ 69.8 µM) | 32 (≈ 69.8 µM) | > 256 | 0.25 (≈ 0.545 µM) | CC(=O)OCC1=C(C(=O)OC(C)(C)C)N2C(=O)[C@@H](Nc3nc4ccccc4n3C)C2SC1 (stereo not given in full)
40 (≈ 86.5 µM) | > 256 | 2 (≈ 4.32 µM) | > 256 | > 256 | 8 (≈ 17.3 µM) | > 256 | > 256 | 8 (≈ 17.3 µM) | > 256 | 2 (≈ 4.32 µM) | 2 (≈ 4.32 µM) | 128 (≈ 277 µM) | > 256 | 2 (≈ 4.32 µM) | > 256 | 4 (≈ 8.65 µM) | CC1=C(C(=O)OC(c2ccccc2)c2ccccc2)N2C(=O)[C@@H](NC3=NCC(C)N3)C2SC1 (stereo not given in full)
> 200 | > 200 | 128 (≈ 225 µM) | > 200 | 40 (≈ 70.2 µM) | 4 (≈ 7.02 µM) | > 200 | > 200 | 8 (≈ 14 µM) | 40 (≈ 70.2 µM) | 4 (≈ 7.02 µM) | > 200 | 40 (≈ 70.2 µM) | 200 (≈ 351 µM) | 8 (≈ 14 µM) | > 200 | 1 (≈ 1.76 µM) | CC(=O)OCC1=C(C(=O)OC(c2ccccc2)c2ccccc2)N2C(=O)[C@@H](Nc3nc4c(N)cccc4[nH]3)C2SC1 (stereo not given in full)
> 256 | – | > 256 | > 256 | > 256 | > 256 | > 256 | > 256 | > 256 | > 256 | > 256 | > 256 | > 256 | > 256 | > 256 | > 256 | > 256 | CC1=C(C(=O)OC(C)(C)C)N2C(=O)[C@@H](Nc3nc4ccccc4n3CC(=O)OC(C)(C)C)C2SC1 (stereo not given in full)

The next lines start with the compound.

Structure (SMILES) | MIC [1] [µg/mL] | MIC [2] [µg/mL] | MIC [3] [µg/mL] | MIC [4] [µg/mL] | MIC [5] [µg/mL] | MIC [6] [µg/mL] | MIC [7] [µg/mL] | MIC [8] [µg/mL] | MIC [9] [µg/mL] | MIC [10] [µg/mL] | MIC [11] [µg/mL] | MIC [12] [µg/mL] | MIC [13] [µg/mL] | MIC [14] [µg/mL] | MIC [15] [µg/mL] | MIC [16] [µg/mL] | MIC [17] [µg/mL]
Cn1nnnc1SCC1=C(C(=O)OC(C)(C)C)N2C(=O)[C@@H](NC3=NCCN3)C2SC1 (stereo not given in full) | 2 (≈ 4.42 µM) | 2 (≈ 4.42 µM) | 1 (≈ 2.21 µM) | > 256 | > 256 | 8 (≈ 17.7 µM) | – | > 256 | 1 (≈ 2.21 µM) | 128 (≈ 283 µM) | 1 (≈ 2.21 µM) | 8 (≈ 17.7 µM) | 2 (≈ 4.42 µM) | > 256 | 1 (≈ 2.21 µM) | 32 (≈ 70.7 µM) | –
CC(=O)OCC1=C(C(=O)OC(c2ccccc2)c2ccccc2)N2C(=O)[C@@H](Nc3nc4cscc4[nH]3)C2SC1 (stereo not given in full) | 128 (≈ 228 µM) | 16 (≈ 28.5 µM) | 4 (≈ 7.13 µM) | 32 (≈ 57.1 µM) | 4 (≈ 7.13 µM) | 1 (≈ 1.78 µM) | > 256 | > 256 | 2 (≈ 3.57 µM) | 2 (≈ 3.57 µM) | 1 (≈ 1.78 µM) | > 256 | 8 (≈ 14.3 µM) | 32 (≈ 57.1 µM) | 0.5 (≈ 0.892 µM) | > 256 | 0.06 (≈ 0.107 µM)
CC1=C(C(=O)OC(c2ccccc2)c2ccccc2)N2C(=O)[C@@H](NC3=NC(c4ccc(C#N)cc4)CN3)C2SC1 (stereo not given in full) | 8 (≈ 14.6 µM) | 16 (≈ 29.1 µM) | 4 (≈ 7.28 µM) | > 256 | > 256 | 2 (≈ 3.64 µM) | > 256 | > 256 | 8 (≈ 14.6 µM) | 64 (≈ 116 µM) | 4 (≈ 7.28 µM) | 8 (≈ 14.6 µM) | 4 (≈ 7.28 µM) | > 256 | 4 (≈ 7.28 µM) | 16 (≈ 29.1 µM) | 2 (≈ 3.64 µM)
CC(=O)OCC1=C(C(=O)OC(c2ccccc2)c2ccccc2)N2C(=O)[C@@H](Nc3nc4cc(C(=O)O)ccc4[nH]3)C2SC1 (stereo not given in full) | > 256 | 32 (≈ 53.5 µM) | 16 (≈ 26.7 µM) | 256 (≈ 428 µM) | 32 (≈ 53.5 µM) | 8 (≈ 13.4 µM) | > 256 | > 256 | 16 (≈ 26.7 µM) | 8 (≈ 13.4 µM) | 4 (≈ 6.68 µM) | > 256 | 16 (≈ 26.7 µM) | 32 (≈ 53.5 µM) | 8 (≈ 13.4 µM) | > 256 | 0.25 (≈ 0.418 µM)
CC1=C(C(=O)OC(c2ccccc2)c2ccccc2)N2C(=O)[C@@H](NC3=NCCN3C)C2SC1 (stereo not given in full) | > 200 | 40 (≈ 86.5 µM) | 128 (≈ 277 µM) | > 200 | > 200 | 128 (≈ 277 µM) | > 200 | > 200 | 128 (≈ 277 µM) | > 200 | 64 (≈ 138 µM) | 128 (≈ 277 µM) | 40 (≈ 86.5 µM) | > 200 | 128 (≈ 277 µM) | > 200 | 32 (≈ 69.2 µM)
